Read-outs that look alike come from different tables or passages of the source.
Key:
BCRP = conditions: cited from earlier work
[1] = Small-animal PET imaging of [11C]-1 in wild-type and transporter knockout mice; type: in vivo; conditions: for Brain AUC / Brain-blood ratio, 25 min / Brain concentration, 25 min: total radioactivity, mean±SD; for Brain AUC: 0-60 min; for Brain AUC / Brain concentration, 25 min: n=3; for AUC of brain TACs, fold higher compared to wild-type animals: p=0.0495
In short: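 Female mice, 25-30 g, three per genotype. Isoflurane 2.5% to induce, 1.5-2% by mask to maintain, warmed to about 38°C. About 0.1 mL radiotracer (28±16 MBq) into the lateral tail vein. Whole-brain PET TACs as %ID/g; AUC from zero to the last time point. Brain %ID/g at 25 min divided by whole-blood %ID/g from a separate group (one mouse per genotype) gives brain-blood ratio. Mean±SD; Mann-Whitney U versus wild-type.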

[2] = type: in vivo, mice; conditions: for total plasma radioactivity recovered in SPE fraction 3 (MeOH) / percentage of unchanged [11C]-1 in mouse plasma / Blood concentration, 25 min: n=1; for percentage of unchanged [11C]-1 in mouse plasma: 25 min after tracer injection; for percentage of total brain radioactivity in the form of unchanged [11C]-1: brain tissue extract, HPLC system A; for Blood concentration, 25 min: total radioactivity; for mean brain-to-plasma ratio of unchanged [11C]-1, fold higher compared to wild-type animals: 25 min, p=0.0495; for Kp at 25 min: mouse, brain and plasma, intravenous, Brain-plasma ratio of unchanged [11C]-1, 25 min, mean±SD
In short: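 Female mice, 25-30 g, one per genotype, given radiotracer i.v. At 25 min: cardiac blood into heparin, spun 3,000×g, 5 min, 21°C, for plasma. Blood and plasma weighed, gamma-counted (cross-calibrated with PET), decay-corrected, %ID/g. Plasma spiked with unlabelled carrier, acidified, run through tC18 SPE (H2O wash, MeOH elution). H2O and MeOH fractions went to reversed-phase HPLC (pH 5.0, 35°C) and Aminex HPLC, UV 227 nm. Brain homogenised in saline, CH3CN-extracted, supernatant HPLC.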

[3] = Stability testing in formulation solution for i.v. injection; type: physicochemical; conditions: at least 2 h at room temperature; 0.9% aq. saline/ethanol/polyethylene glycol 300; HPLC system A
[4] = Stability testing in mouse plasma in vitro; type: in vitro ADME; conditions: 37°C, 30 min, SPE/HPLC
In short: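 Citrated mouse plasma (0.5 mL) mixed with 20 µL formulated radiotracer (about 40 MBq). Held 30 min at 37°C in a shaking water bath. Then C18 solid-phase extraction: acidified load, H2O wash, MeOH elution. Fractions analysed by radio-HPLC, reversed-phase column, CH3CN/MeOH/NH4OAc pH 5.0, UV 227 nm, to find the polar labelled species.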

[5] = rats; time course of a 1 h PET scan; cited from earlier work
[6] = Bcrp1(−/−) mice, 25 min after injection
[7] = Mdr1a/b(−/−) mice, 25 min after injection
[8] = wild-type mice, 25 min after injection

COC(=O)c1ccc(C(=O)Nc2ccc(CCN3CCc4cc(OC)c(OC)cc4C3)cc2)cc1NC(=O)c1ccc2ccccc2n1 [Compound 1, Methyl 4-((4-(2-(6,7-dimethoxy-1,2,3,4-tetrahydroisoquinolin-2-yl)ethyl)phenyl)amino-carbonyl)-2-(quinoline-2-carbonylamino)benzoate]
selectivity for inhibition of BCRP over P-gp (BCRP; in vitro transport assays): approximately 500 fold
IC50 (BCRP; read-out: half-maximum inhibitory concentration (IC50), BCRP-mediated transport of mitoxantrone, topotecan-resistant MCF-7 breast cancer cells): 0.06 µM

COc1cc2c(cc1OC)CN(CCc1ccc(NC(=O)c3ccc(C(=O)O[11CH3])c(NC(=O)c4ccc5ccccc5n4)c3)cc1)CC2 [[^11C]-1, [^11C]Methyl 4-((4-(2-(6,7-dimethoxy-1,2,3,4-tetrahydroisoquinolin-2-yl)ethyl)phenyl)amino-carbonyl)-2-(quinoline-2-carbonylamino)benzoate]
Brain AUC ([1]; Bcrp1(−/−) mice): 3.1±0.2 h·%ID/g
Brain-blood ratio, 25 min ([1]; Bcrp1(−/−) mice): 1.6±0.1
Brain concentration, 25 min ([1]; Bcrp1(−/−) mice): 3.5±0.2 %ID/g
AUC of brain TACs, fold higher compared to wild-type animals ([1]; Mdr1a/b(−/−) mice): 1.3 fold
Brain AUC ([1]; Mdr1a/b(−/−) mice): 3.6±0.6^† h·%ID/g
Brain-blood ratio, 25 min ([1]; Mdr1a/b(−/−) mice): 1.7±0.3
Brain concentration, 25 min ([1]; Mdr1a/b(−/−) mice): 4.2±0.8 %ID/g
Brain AUC ([1]; Mdr1a/b(−/−)Bcrp1(−/−) mice): 5.1±0.9^† h·%ID/g
Brain-blood ratio, 25 min ([1]; Mdr1a/b(−/−)Bcrp1(−/−) mice): 3.2±0.6
Brain concentration, 25 min ([1]; Mdr1a/b(−/−)Bcrp1(−/−) mice): 5.8±1.2 %ID/g
AUC of brain TACs, fold higher compared to wild-type animals ([1]; triple knockout (Mdr1a/b(−/−)Bcrp1(−/−)) mice): 1.8 fold
Brain AUC ([1]; wild-type mice): 2.8±0.2 h·%ID/g
Brain-blood ratio, 25 min ([1]; wild-type mice): 1.5±0.1
Brain concentration, 25 min ([1]; wild-type mice): 3.2±0.2 %ID/g
total plasma radioactivity recovered in SPE fraction 3 (MeOH) [2, 6]: 19%
percentage of unchanged [11C]-1 in mouse plasma ([2]; Bcrp1(−/−) mice): 14%
percentage of total brain radioactivity in the form of unchanged [11C]-1 [2, 6]: 25%
Blood concentration, 25 min ([2]; Bcrp1(−/−) mice): 2.3 %ID/g
mean brain-to-plasma ratio of unchanged [11C]-1, fold higher compared to wild-type animals ([2]; Mdr1a/b(−/−) mice): 4.8 fold
total plasma radioactivity recovered in SPE fraction 3 (MeOH) [2, 7]: 28%
percentage of unchanged [11C]-1 in mouse plasma ([2]; Mdr1a/b(−/−) mice): 17%
percentage of total brain radioactivity in the form of unchanged [11C]-1 [2, 7]: 62%
Blood concentration, 25 min ([2]; Mdr1a/b(−/−) mice): 2.5 %ID/g
mean brain-to-plasma ratio of unchanged [11C]-1, fold higher compared to wild-type animals ([2]; Mdr1a/b(−/−)Bcrp1(−/−) mice): 10.3 fold
total plasma radioactivity recovered in SPE fraction 3 (MeOH) ([2]; Mdr1a/b(−/−)Bcrp1(−/−) mice, 25 min after injection): 18%
percentage of unchanged [11C]-1 in mouse plasma ([2]; Mdr1a/b(−/−)Bcrp1(−/−) mice): 11%
Blood concentration, 25 min ([2]; Mdr1a/b(−/−)Bcrp1(−/−) mice): 1.8 %ID/g
total plasma radioactivity in the form of unchanged parent ([2]; mouse plasma extracts, 25 min after injection, range over the 4 mouse types): 11-17%
Kp at 25 min ([2]; Bcrp1(−/−) mice): 2.1 ± 0.1
Kp at 25 min ([2]; Mdr1a/b(−/−) mice): 8.6 ± 1.6
Kp at 25 min ([2]; Mdr1a/b(−/−)Bcrp1(−/−) mice): 18.3 ± 3.7
Kp at 25 min ([2]; wild-type mice): 1.8 ± 0.1
total plasma radioactivity recovered in SPE fraction 3 (MeOH) [2, 8]: 25%
percentage of unchanged [11C]-1 in mouse plasma ([2]; wild-type mice): 13%
percentage of total brain radioactivity in the form of unchanged [11C]-1 [2, 8]: 12%
Blood concentration, 25 min ([2]; wild-type mice): 2.1 %ID/g
stability in formulation solution for i.v. injection [3]: 100%
total radioactivity degraded to an unidentified polar radiolabelled species [4]: > 98%

COc1cc2c(cc1OC)CN(CCc1ccc(NC(=O)c3cc(OC)c(OC)cc3NC(=O)c3cnc4ccccc4c3)cc1)CC2 [tariquidar]
metabolism in vivo [5]: hardly metabolized

From PMC3690702 (Nuclear medicine and biology, 2010)
